The values that follow come from the array DNA melting data of Ke et al. (doi:10.1101/2024.01.08.574731).

Data set [1] is described as follows: melting temperature; fluorescence melt of hairpins on a sequencing array, two-state fit, raised by 9.35 °C to match UV melts. The following applies: sodium 0.088 M. In a few lines: (§1)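 Two-state fits, bootstrapped, provided melting temperature and folding enthalpy from Cy3 fluorescence normalised to pre-quench Cy3 and to control constructs. Library hairpins with annealed Cy3 and quencher oligos were imaged on a sequenced MiSeq flow cell in 50 mM Na-HEPES pH 8.0, 25 mM NaCl, at 2.5 °C intervals up to 60 °C. Four replicates were combined with inverse-variance weighting. A 9.35 °C upward shift was applied to fitted temperatures to match UV melts.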

Data set [2] is described as follows: folding enthalpy; higher = less favourable; fluorescence melt of hairpins on a sequencing array, two-state fit. The following applies: sodium 0.088 M. The method in brief: as §1

For the sequence GACCGGCGAAAGCCCGTC (((.(((....))).))), the Tm in data set [1] was 50.8 °C. Moreover, in data set [2], the folding enthalpy was -16.9 kcal/mol.
For GAATGCGAAAGCATGTTC ((((((....)))..))), in that order: 42.6 °C and -11.2 kcal/mol.
The like results for GCCGTCGAAAGACCAGGC ((((((....)))..))) were, in that order, 48.9 °C and -17.5 kcal/mol.
Regarding GATCCTGCCTAGGATC ((((((....)))))), the Tm in data set [1] came out at 54.7 °C. For the same sequence, the folding enthalpy in data set [2] is -43.7 kcal/mol.
The like results for GATAGAGGAAACTCTATC (((((((....))))))) were, in that order, 50.2 °C and -42 kcal/mol.
For GATCAATTCTTGATC ((((((...)))))), the Tm in data set [1] is 44.8 °C. Moreover, the folding enthalpy in data set [2] was -29.1 kcal/mol.
The like results for GGCGTCGAAAGACTAGCC ((((((....)))..))) were, in that order, 54.5 °C and -34 kcal/mol.
As to GATGACCCGAAAGGGATC (((..(((....)))))), the Tm in data set [1] amounted to 33.2 °C. In addition, the folding enthalpy in data set [2] is -11.7 kcal/mol.
For GGGGATGGAAACACCCCC ((((.((....)).)))), in that order: 49 °C and -26.4 kcal/mol.
In the case of GTCCTAGGAAACTGGGAC ((((.((....)).)))), the Tm in data set [1] was determined as 49.4 °C. Also, in data set [2], the folding enthalpy was -37.8 kcal/mol.
On to GCGAACCTTCGC ((((....)))), for which the Tm in data set [1] is 50.3 °C. The folding enthalpy in data set [2] was -24.2 kcal/mol.
For the sequence GCTTATCCGAAAGGAAGC (((..(((....)))))), the Tm in data set [1] worked out at 34.3 °C. Besides, the folding enthalpy in data set [2] is -15.5 kcal/mol.
In the case of GATCGTTTTACGATC ((((((...)))))), the Tm in data set [1] was found to be 60.1 °C. Moreover, the folding enthalpy in data set [2] is -40.8 kcal/mol.
For GCGTAATCACGC ((((....)))), in that order: 52.7 °C and -21.9 kcal/mol.
With GTACTCGAAAGAGCATAC ((((((....)))..))), in data set [1], the Tm worked out at 23.5 °C. The folding enthalpy in data set [2] is -10.9 kcal/mol.
For GTAAGCGAAAGCTTAC ((((((....)))))), in that order: 67.2 °C and -27.9 kcal/mol.
Regarding GTTACCGAAAGGTATAAC ((((((....)))..))), in data set [1], the Tm was 31.1 °C. For the same sequence, the folding enthalpy in data set [2] is -11.7 kcal/mol.
As to GTGAACGGAAACGTTTGC (..((((....))))..), the Tm in data set [1] is 38.9 °C. In addition, in data set [2], the folding enthalpy was -22.6 kcal/mol.
On to GCCAGGGGAAACCCCGAC (.(.(((....))).).), for which, in data set [1], the Tm was 32.6 °C. In addition, the folding enthalpy in data set [2] was -9.47 kcal/mol.
Consider GATCTTAGAGAAGATC ((((((....)))))), for which the Tm in data set [1] worked out at 37.7 °C. Moreover, in data set [2], the folding enthalpy is -21.1 kcal/mol.
The like results for CGTAAGAAATTACG (((((....))))) were, in that order, 38.4 °C and -15.7 kcal/mol.
Take GTGATGACGAAAGTCCAC (((..(((....)))))): in data set [1], the Tm was determined as 35.1 °C. Also, the folding enthalpy in data set [2] is -18.4 kcal/mol.
For GATCTTAAGAAAGATC ((((((....)))))), in that order: 36 °C and -22.1 kcal/mol.
Regarding GAGAACGAAAGTTCTC ((((((....)))))), the Tm in data set [1] was 62.4 °C. In data set [2], the folding enthalpy is -36 kcal/mol.
With CGATGCGGAAACGCCTCG (((.(((....))).))), the Tm in data set [1] amounted to 48.1 °C. In data set [2], the folding enthalpy was -40.4 kcal/mol.
With CGTGCGGAAACGCGTACG ((((((....)))..))), in data set [1], the Tm is 48.6 °C. Further, the folding enthalpy in data set [2] was -26.1 kcal/mol.
Regarding GCTAACGAAAGTTATAGC ((((((....)))..))), the Tm in data set [1] came out at 36 °C. Also, the folding enthalpy in data set [2] was -24.2 kcal/mol.
For the sequence CTGATGAAAATCAG (((((....))))), the Tm in data set [1] turned out to be 43.4 °C. Further, the folding enthalpy in data set [2] is -22 kcal/mol.
The like results for GCAGCCGGAAACGACTGC ((((.((....)).)))) were, in that order, 56.6 °C and -43.5 kcal/mol.
For GCCCATGCGAAAGCAGGC (((..(((....)))))), in that order: 50.8 °C and -13.8 kcal/mol.
On to GTTACCCGAAAGGGCAAC (((.(((....))).))), for which the Tm in data set [1] amounted to 47.3 °C. The folding enthalpy in data set [2] was -24.4 kcal/mol.
With GATACGGAAACGTATC ((((((....)))))), the Tm in data set [1] worked out at 54 °C. Besides, the folding enthalpy in data set [2] is -43.6 kcal/mol.
Turning to GAGTACGGAAACGTATTC ((.((((....)))).)), in data set [1], the Tm stood at 41.6 °C. In addition, the folding enthalpy in data set [2] is -24.4 kcal/mol.
For GGATTCGGAAACGGATCC ((((.((....)).)))), the Tm in data set [1] was 53 °C. In data set [2], the folding enthalpy was -39.2 kcal/mol.
Take GGTCGGCGAAAGCCACC (((.(((....)))))): the Tm in data set [1] came out at 55.3 °C. In addition, in data set [2], the folding enthalpy is -14.8 kcal/mol.
For GATCTATGACTAGATC ((((((....)))))), in that order: 37.1 °C and -26.7 kcal/mol.
In the case of GATCTGAGCACAGATC ((((((....)))))), in data set [1], the Tm came out at 49.5 °C. Besides, in data set [2], the folding enthalpy is -29 kcal/mol.
